Experimental data: ChEMBL document CHEMBL1667755, “2-hydroxyisoquinoline-1,3(2H,4H)-diones as inhibitors of HIV-1 integrase and reverse transcriptase RNase H domain: influence of the alkylation of position 4” (Eur J Med Chem, 2011); call rule not given here

How the values were obtained:
[1] = tested on: Human immunodeficiency virus 1; assay: Antiviral activity against HIV1 3B infected in human MT4 cells assessed as inhibition of virus-induced cytopathic effect by MTT assay; type: functional, organism-based; conditions: Human immunodeficiency virus 1, 3B
Outline: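 MT-4 cells infected with 100-300 CCID50 of HIV-1 IIIB (dose titrated in MT-4 cells) in the presence of 5-fold serial drug dilutions. Protection from virus-induced cytopathic effect read by MTT reduction to formazan, measured spectrophotometrically.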

[2] = target: Human immunodeficiency virus type 1 integrase (Human immunodeficiency virus 1, UniProt Q7ZJM1); assay: Inhibition of HIV-1 integrase after 1 hr by immunosorbent assay
Sequence of Human immunodeficiency virus type 1 integrase (Q7ZJM1 whole entry): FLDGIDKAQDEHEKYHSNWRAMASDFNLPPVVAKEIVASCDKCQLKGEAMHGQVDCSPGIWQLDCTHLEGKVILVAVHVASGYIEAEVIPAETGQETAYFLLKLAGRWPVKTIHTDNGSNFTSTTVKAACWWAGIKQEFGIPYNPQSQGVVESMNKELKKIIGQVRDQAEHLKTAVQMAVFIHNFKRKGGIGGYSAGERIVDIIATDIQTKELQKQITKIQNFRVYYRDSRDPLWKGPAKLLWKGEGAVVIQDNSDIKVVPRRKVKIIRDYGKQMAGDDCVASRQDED
Outline: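 Overall integration ELISA. Substrate is annealed oligos (7 nM), one 3'-biotin-labelled and one 5'-digoxigenin-labelled, with integrase at […] as written. Reaction 1 h at 37 °C, then immunodetection on avidin-coated plates. IC50 is the mean ± SD of at least three independent experiments.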

[3] = Cytotoxicity against human MT4 cells by MTT assay; type: cell-based
[4] = target: Human immunodeficiency virus type 1 reverse transcriptase (Human immunodeficiency virus 1, UniProt Q72547); assay: Inhibition of recombinant HIV-1 reverse transcriptase RNase H domain after 10 mins
Outline: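 Recombinant HIV-1 RT (4.5 pmol) preincubated with compound 10 min at 37 °C. Then added: 3H-RNA/DNA duplex (E. coli RNA polymerase transcript of calf thymus ssDNA, 20,000 cpm) in 50 mM Tris-HCl pH 8.0, 10 mM DTT, 6 mM MgCl2, 80 mM KCl; 10 min at 37 °C. Stopped with cold 10% TCA/0.1 M pyrophosphate; filter-bound radioactivity counted.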

[5] = tested on: Human immunodeficiency virus 1; assay: Selectivity ratio of IC50 for recombinant HIV-1 reverse transcriptase RNase H domain to IC50 for HIV-1 integrase

SMILES	IC50 [2]	IC50 ([4]; read-out: IC50)	Ratio IC50 [5]	EC50 [1]	CC50 [3]	IC50 [4]
O=C1c2ccccc2C(Cc2ccc(C(F)(F)F)cc2)C(=O)N1O (centres undefined)	23.2 µM	42.7 µM		> 6 µM	6 µM	
CCCCCC1C(=O)N(O)C(=O)c2ccccc21 (centres undefined)	1.35 µM	33.6 µM		> 98.3 µM	98.3 µM	
CCCC1C(=O)N(O)C(=O)c2ccccc21 (centres undefined)	21.1 µM	46.8 µM		> 25.4 µM	25.4 µM	
O=C1c2ccccc2C(Cc2ccccc2)C(=O)N1O (centres undefined)	37.7 µM			> 95 µM	95 µM	Not Active
CCCCCCC1C(=O)N(O)C(=O)c2ccccc21 (centres undefined)	11.4 µM	38 µM		> 4.4 µM	4.4 µM	
CC(C)C1C(=O)N(O)C(=O)c2ccccc21 (centres undefined)	35.5 µM	18.5 µM		> 122 µM	122 µM	
O=c1c2ccccc2c(Cc2ccccc2)c(O)n1O	39.9 µM	14.9 µM		> 88 µM	88 µM	
O=C1c2ccccc2C(CCc2ccccc2)C(=O)N1O (centres undefined)	27.8 µM			> 30 µM	30 µM	Not Active

Further lines, with some results ahead:

IC50 [2]	IC50 ([4]; read-out: IC50)	Ratio IC50 [5]	SMILES	EC50 [1]	CC50 [3]	IC50 [4]
2.6 µM	66.8 µM		O=C1c2ccccc2C(CCCc2ccccc2)C(=O)N1O (centres undefined)	> 5.2 µM	5.2 µM	
45.4 µM	7.8 µM		CCCCCCc1c(O)n(O)c(=O)c2ccccc12	> 128 µM	128 µM	
113 µM	45 µM	0.4	CCCCCCCc1c(O)n(O)c(=O)c2ccccc12			
40.2 µM	13.2 µM		CCCCC1C(=O)N(O)C(=O)c2ccccc21 (centres undefined)	> 25.4 µM	25.4 µM	
15.7 µM	70 µM		CCC1C(=O)N(O)C(=O)c2ccccc21 (centres undefined)	> 250 µM	250 µM	
3.4 µM	80 µM		Cc1ccc(CC2C(=O)N(O)C(=O)c3ccccc32)cc1 (centres undefined)	> 5.5 µM	5.5 µM	
3.3 µM	38.8 µM		CC1C(=O)N(O)C(=O)c2ccccc21 (centres undefined)	> 250 µM	250 µM	
